High-throughput results (PubChem)
Sampled rows, rich in hits. Any-hit rate of the full collection: about 6.7%.
GRIN3A LBD mod: modulates the human NR3A ligand-binding domain; NR3A LBD differential scanning fluorimetry, Tm shift; 0% = protein alone, 100% = glycine-bound protein; Tm shift relative to glycine control, % at 25 µM; hit rate 2.5% among 340,000;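 active = melting temperature shift of at least 10% of the positive control shift, at one fixed dose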
CSC inhib: blocks cancer stem cells. cancer stem cell-like cells viability, luminescence. inhibition, % at 7.5 µM. hit rate 1.1% among 300,000. AID 2717; in the data active = inhibition above about 75%; inconclusive = no clear call, values can overlap the other calls; tested in HMLE shEcad cells
CHOP inhibitor: blocks CHOP induction under ER stress. CHO-K1 CHOP-promoter luciferase, tunicamycin-induced, 15-18 h. inhibition, % at 10 µM. hit rate 3.8% among 220,000. AID 2732;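 active = compounds that reduced the stress-induced luciferase reporter signal by more than about 70% of percent inhibition, limit read from the data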
T cruzi inh: T. cruzi replication inhibition; T. cruzi beta-gal in NIH3T3, luminescence, 90 h; inhibition, % (test concentration not listed); hit rate 1.4% among 300,000; AID 1885;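 active = mean inhibition across valid replicates above about 55%, limit read from the data; inconclusive = mean below that limit but half or more replicates reach it; inactive = mean below it, under half of replicates reach it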;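 also: signal also drops with host cell toxicity which is not excluded here; higher percent means less beta-gal luminescence so fewer parasites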
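Incubation – ≥90 h infection period, 3 h prior cell attachment · System – NIH/3T3 fibroblasts plus reporter T. cruzi · Doses – compound pinned at 50 nL/well, DMSO · Read-out basis – percent inhibition of parasite-derived β-gal signal · Signal – luminescent β-galactosidase signal after 60 min lysis · Also added – 5000 T. cruzi trypomastigotes/well · Medium – Low-serum DMEM with 2% FBS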
PREPL inh: inhibitors of human prolyl oligopeptidase-like enzyme PREPL; Q4J6C6; recombinant PREPL, fluorescence polarization activity-based probe; inhibition, % at 5.96 µM; hit rate 0.68% among 320,000; in the data active = inhibition above about 43%
Target sequence (Q4J6C6 whole entry, looked up): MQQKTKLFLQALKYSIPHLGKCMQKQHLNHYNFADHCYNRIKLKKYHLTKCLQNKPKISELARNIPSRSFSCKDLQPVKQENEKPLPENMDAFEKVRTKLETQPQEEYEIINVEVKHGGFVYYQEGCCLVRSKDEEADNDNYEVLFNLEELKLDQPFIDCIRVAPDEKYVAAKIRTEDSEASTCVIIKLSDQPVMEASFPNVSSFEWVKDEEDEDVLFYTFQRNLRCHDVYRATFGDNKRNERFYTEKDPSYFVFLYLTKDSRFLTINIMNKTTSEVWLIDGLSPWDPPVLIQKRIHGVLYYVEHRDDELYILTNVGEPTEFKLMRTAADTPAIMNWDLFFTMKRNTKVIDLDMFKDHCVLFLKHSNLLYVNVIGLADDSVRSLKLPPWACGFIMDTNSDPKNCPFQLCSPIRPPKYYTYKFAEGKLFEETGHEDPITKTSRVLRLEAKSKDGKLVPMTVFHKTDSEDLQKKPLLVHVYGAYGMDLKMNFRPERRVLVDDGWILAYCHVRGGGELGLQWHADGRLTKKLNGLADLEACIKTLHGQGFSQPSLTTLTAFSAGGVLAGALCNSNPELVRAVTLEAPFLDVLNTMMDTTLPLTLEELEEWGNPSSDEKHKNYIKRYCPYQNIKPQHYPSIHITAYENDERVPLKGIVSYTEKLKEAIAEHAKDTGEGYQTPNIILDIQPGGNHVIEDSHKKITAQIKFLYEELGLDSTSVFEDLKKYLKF
Beta cell apopt: blocks beta cell apoptosis; protection from apoptosis, % (no concentration beside the values); INS-1E cytokine-induced death, ATP luminescence, 48 h; percent of positive-control rescue, neutral wells zero; AID 435005; hit rate 0.8% among 300,000;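 active = Every replicate reaches about 75%, or at least half do and their mean reaches it too, limit read from the data; inconclusive = At least half of replicates reach the limit but their mean does not; inactive = Under half of replicates reach the limit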;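 also: higher means more ATP so stronger rescue from cytokine killing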
Of the large screens only hits and unclear results are named; the others gave an inactive call.

N#C/C(=C/c1ccc(F)cc1)c1nnc(NC(=O)c2ccccc2)s1	CHOP inhibitor 72.9
CCc1ccc(-c2cc(C)no2)cc1S(=O)(=O)N1CCN(c2cc(C)ccc2C)CC1	none (no result: CHOP inhibitor)
O=C(Nc1ccc2c(c1)OCO2)c1cc(-c2cccc(O)c2)on1	CSC inhib 100 (no result: CHOP inhibitor)
CCOc1ncccc1C(=O)OCC(=O)c1c(N)n(C)c(=O)n(C)c1=O	CHOP inhibitor 85.8
Cc1cc(C)c(NC(=O)CNC(=O)c2ccccc2OCc2c(C)noc2C)c(C)c1	none (no result: CHOP inhibitor)
COCCN=c1scc(-c2cccs2)n1/N=C/c1ccc(O)c(O)c1O	none
CCNC(=O)COc1ccc(/C=C2\COc3ccccc3C2=O)cc1OC	none (no result: CHOP inhibitor)
Cc1cc(OCC(F)(F)C(F)(F)C(F)(F)C(F)(F)C(F)(F)C(F)F)nc(N)n1	CHOP inhibitor 90.7
COC(=O)c1cc(Br)ccc1-c1ccc(/C=N/n2nnnc2N)o1	none (no result: Beta cell apopt)
COc1ccc2oc(=Nc3ccccc3)c(-c3nc4ccccc4[nH]3)cc2c1	CHOP inhibitor 85.6
O=C(Cc1ccsc1)N1CCN(S(=O)(=O)c2ccccc2F)CC1	none (no result: CSC inhib, CHOP inhibitor, T cruzi inh)
O=[N+]([O-])c1ccc(C2=NN(c3ccccc3)C(c3ccco3)C2)cc1 (configuration not stated)	GRIN3A LBD mod 339.5 (no result: CSC inhib, PREPL inh, Beta cell apopt)
O=C(CSc1nnc(Nc2ccccc2)s1)NCC1CCCO1 (configuration not stated)	none (no result: CHOP inhibitor, T cruzi inh)
COc1ccccc1C(=O)Nc1ccc(C(=O)/C=C/c2cccs2)cc1	GRIN3A LBD mod 11
COc1c(Br)cc([N+](=O)[O-])c(OC)c1C(=O)NC(=O)Nc1cc(Cl)cc(Cl)c1	GRIN3A LBD mod 13 (no result: CSC inhib, Beta cell apopt)
Nc1nc(COc2ccc(F)cc2Cl)nc(N2CCCCC2)n1	none
COC(=O)[C@]1(Cc2ccccc2)N[C@H](CN(C)S(=O)(=O)c2ccc(-c3ccccc3)cc2)[C@@H]2C(=O)N(C)C(=O)[C@@H]21	none (no result: CSC inhib, CHOP inhibitor, T cruzi inh)
CC12CCC(C(=O)Nc3nc4ccc(Br)cc4s3)(OC1=O)C2(C)C (configuration not stated)	none
O=C(NN=C1CCCCC1)Nc1ccccc1Cl	none (no result: CHOP inhibitor)
O=C1C(Br)=C(c2ccccc2)C(c2ccccc2)=C1c1ccccc1	none (no result: CSC inhib, CHOP inhibitor, T cruzi inh, PREPL inh, Beta cell apopt)
O=C(NC1CCN(Cc2ccccc2)CC1)c1cc(S(=O)(=O)N2CCOCC2)ccc1Cl	none (no result: CSC inhib, CHOP inhibitor, T cruzi inh, PREPL inh, Beta cell apopt)
COc1ccc(C(C)NCCC(c2ccc(OC(C)C)cc2)c2ccccc2OC)cc1 (configuration not stated)	CSC inhib 104.1, T cruzi inh inconclusive, Beta cell apopt 82.0 (no result: CHOP inhibitor, PREPL inh)
CN(C)c1nc(N/N=C\c2ccc(Cl)c([N+](=O)[O-])c2)nc(Nc2ccc(F)cc2)n1	GRIN3A LBD mod 30 (no result: CHOP inhibitor)
Cc1cccc2c1N(CCCOc1ccccc1)C(=O)C2=O	none
Cc1ccc(S(=O)(=O)Nc2ccc(O)c3ccccc23)c(C)c1	Beta cell apopt 96.1 (no result: CHOP inhibitor, PREPL inh)
C=CCn1c(O)c(/C=C2\C=NN=C2c2ccccc2)sc1=S	GRIN3A LBD mod 12.0
O=[N+]([O-])c1ccc(O)c(/C=N/Nc2ncnc3c2cnn3-c2ccccc2)c1	CSC inhib 104 (no result: CHOP inhibitor, PREPL inh)
Cc1ccc(C(=O)NNC(=O)CSc2nnc(C(C)C)n2C)cc1	none (no result: CHOP inhibitor)
CN1C(=O)C2(OCC(C)([N+](=O)[O-])CO2)c2ccccc21 (configuration not stated)	none (no result: CHOP inhibitor)
COc1ccc(NS(=O)(=O)c2ccc3ccccc3c2)c2ncccc12	T cruzi inh 57.3 (no result: CSC inhib, CHOP inhibitor)
O=[N+]([O-])c1ccc(Nc2ccc(F)cc2)nc1	none
CCCN(C(=S)Nc1ccccc1)C1CCS(=O)(=O)C1 (configuration not stated)	none
C[C@H](CO)N1C[C@H](C)[C@@H](CN(C)Cc2ccncc2)Oc2c(NS(=O)(=O)c3ccc(F)cc3)cccc2C1=O	none (no result: CSC inhib, CHOP inhibitor, T cruzi inh)
c1ccc2c(c1)CCc1ccccc1C2=C1CCNCC1	none (no result: CHOP inhibitor)
N#CC(C#N)=C(Nc1ccc(F)cc1)SCc1cccc(Br)c1	GRIN3A LBD mod 25.1, CSC inhib 118.8, CHOP inhibitor 71.5, Beta cell apopt 105.3
O=C(Cc1cccc(NC(=O)C2CCN(C(=O)CCc3ccccc3)CC2)c1)Nc1cccc(C(=O)N2CCCCC2)c1	none (no result: CSC inhib, CHOP inhibitor, T cruzi inh, PREPL inh, Beta cell apopt)
COc1ccc(NC(=O)COc2ccc(-n3cnnn3)cc2)cc1OC	GRIN3A LBD mod 11 (no result: CSC inhib, CHOP inhibitor, T cruzi inh, PREPL inh, Beta cell apopt)
CCC(=O)c1ccc(N2CCN(C(=O)c3cc([N+](=O)[O-])ccc3N3CCN(C)CC3)CC2)c(F)c1	GRIN3A LBD mod 14.2
CCOC(=O)N1CCN(c2nc(-c3cccc(OC)c3)cc(C(F)(F)F)n2)CC1	none
Cc1ccc(C)c(N2CCN(CC3CC=CCC3)CC2)c1 (configuration not stated)	CHOP inhibitor 71.8
Cc1ccc(C(=O)Oc2ccc([N+](=O)[O-])cc2)cc1S(=O)(=O)N1CCCCCC1	GRIN3A LBD mod 13
Oc1ccc(-c2csc(Nc3ncccn3)n2)cc1	none
CC(NC(=O)Nc1ccc(Cl)cc1)c1ccccc1 (configuration not stated)	none (no result: CHOP inhibitor, PREPL inh)
Cc1ccc2nc(Cl)c(/C=N/n3c(C)nnc3C)cc2c1	none
CN(C)S(=O)(=O)c1cccc(NC(=O)/C=C/c2ccc(S(=O)(=O)N3CCOCC3)cc2)c1	none (no result: CHOP inhibitor, T cruzi inh)
CC(=O)c1ccc(NC(=O)Nc2ccc([N+](=O)[O-])cc2)cc1	none
O=C1C=C(c2cc(C(F)(F)F)cc(C(F)(F)F)c2)C[C@@H](c2ccc(Cl)cc2)C1	GRIN3A LBD mod 12.9 (no result: CHOP inhibitor, T cruzi inh)
c1ccc(CCNc2ncnc3sccc23)nc1	none
CCCCCCCCCCCCN1[C@@H](CC(C)=O)c2cc(F)ccc2S1(=O)=O	CSC inhib 79.5 (no result: CHOP inhibitor)
COc1cc(/C=N/NC(=O)c2ccc(Cl)c(S(N)(=O)=O)c2)ccc1OCC(N)=O	none
Cc1cccc(NC(=O)COC(=O)c2cc3ccccc3oc2=O)c1	none
O=C(Nc1ccc(Cl)cc1)Nc1nc(-c2ccccc2)cs1	GRIN3A LBD mod 11.5
O=C(NNC(=S)Nc1ccc(C(=O)O)c(O)c1)c1ccncc1	none (no result: CSC inhib, CHOP inhibitor, T cruzi inh, PREPL inh, Beta cell apopt)
COc1ccc(N/N=C/c2c(C(=O)O)ccc3ccccc23)cc1	CSC inhib 109.3, CHOP inhibitor 95.7, Beta cell apopt 116.1
Cc1ccc2nc(NC(=O)/C=C/c3ccc4c(c3)OCO4)sc2c1	GRIN3A LBD mod 36.1, Beta cell apopt 83.8
Clc1cccc(N/N=C/c2ccc(N3CCOCC3)cc2)c1	T cruzi inh 60
CCOc1ccc(NC(=S)NC23CC4CC(CC(C4)C2)C3)cc1	none (no result: CHOP inhibitor)
O=C(OCCN1C(=O)c2cccc3c(N4CCOCC4)ccc(c23)C1=O)c1ccc(Cl)cc1Cl	GRIN3A LBD mod 11
